According to ChEMBL document CHEMBL3804796, “Discovery of Novel 3,3-Disubstituted Piperidines as Orally Bioavailable, Potent, and Efficacious HDM2-p53 Inhibitors” (ACS Med Chem Lett, 2016):
Calls of active or inactive are those of the source. The rule behind the calls is not given here.

What was measured:
[1] = system: A549; assay: Antiproliferative activity against human A549 cells expressing wild type p53 after 72 hrs by CellTitre-Glo assay; assay type: functional, cell-based
How it was run: (§1)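 Cell lines exposed to compound for 72 h; viability read by CellTiter-Glo and IC50 derived. p53 coding-region mutation status of each line established by direct sequencing.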

[2] = system: NCI-H460; assay: Antiproliferative activity against human NCI-H460 cells expressing wild type p53 after 72 hrs by CellTitre-Glo assay; assay type: functional, cell-based; how it was run: as §1
[3] = system: NCI-H292; assay: Antiproliferative activity against human NCI-H292 cells expressing wild type p53 after 72 hrs by CellTitre-Glo assay; assay type: functional, cell-based; how it was run: as §1
[4] = system: UACC-62; assay: Antiproliferative activity against human UACC62 cells expressing wild type p53 after 72 hrs by CellTitre-Glo assay; assay type: functional, cell-based; how it was run: as §1
[5] = system: WM-115; assay: Antiproliferative activity against human WM115 cells expressing wild type p53 after 72 hrs by CellTitre-Glo assay; assay type: functional, cell-based; how it was run: as §1
[6] = system: LOX IMVI; assay: Antiproliferative activity against human LOXIMVI cells expressing wild type p53 after 72 hrs by CellTitre-Glo assay; assay type: functional, cell-based; how it was run: as §1
[7] = system: A-375; assay: Antiproliferative activity against human A375 cells expressing wild type p53 after 72 hrs by CellTitre-Glo assay; assay type: functional, cell-based; how it was run: as §1
[8] = system: A549; assay: Antitumor activity against human A549 cells xenografted in nude mouse assessed as tumor growth inhibition at 100 mg/kg, po qd administered with cycle of 3 days on, 4 days off for 30 days coadministered with 20 mg/kg, ip once weekly paclitaxel relative to control; assay type: functional
How it was run: (§2)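 Mice bearing A549 NSCLC xenografts. The test agent was given orally, either daily or intermittently (daily for 3 days, then 4 days off). Paclitaxel was given at 20 mg/kg ip weekly, alone or in combination. Read-out was tumor growth inhibition.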

[9] = Antiproliferative activity against human SJSA1 cells expressing wild type p53 after 72 hrs by CellTitre-Glo assay; settings: SJSA-1, 72 h
[10] = biological target: Tumour suppressor p53/oncoprotein Mdm2 (Homo sapiens, UniProt Q00987); assay: Inhibition of MDM2/p53 interaction in human HCT116 cells assessed as activation of p53 transcription by luciferase reporter gene assay; assay type: cell-based, HCT-116
Tumour suppressor p53/oncoprotein Mdm2, sequence (P04637 whole entry): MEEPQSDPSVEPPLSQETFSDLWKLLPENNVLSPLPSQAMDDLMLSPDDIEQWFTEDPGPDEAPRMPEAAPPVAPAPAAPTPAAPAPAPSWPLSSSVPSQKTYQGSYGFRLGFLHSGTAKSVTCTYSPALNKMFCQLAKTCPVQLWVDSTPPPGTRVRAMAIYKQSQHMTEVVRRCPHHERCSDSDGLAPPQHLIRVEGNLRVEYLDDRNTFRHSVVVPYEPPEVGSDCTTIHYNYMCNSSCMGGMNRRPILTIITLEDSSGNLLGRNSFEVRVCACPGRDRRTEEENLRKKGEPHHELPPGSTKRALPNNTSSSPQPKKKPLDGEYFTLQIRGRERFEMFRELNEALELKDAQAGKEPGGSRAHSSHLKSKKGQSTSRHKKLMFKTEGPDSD
Tumour suppressor p53/oncoprotein Mdm2, sequence (Q00987 whole entry): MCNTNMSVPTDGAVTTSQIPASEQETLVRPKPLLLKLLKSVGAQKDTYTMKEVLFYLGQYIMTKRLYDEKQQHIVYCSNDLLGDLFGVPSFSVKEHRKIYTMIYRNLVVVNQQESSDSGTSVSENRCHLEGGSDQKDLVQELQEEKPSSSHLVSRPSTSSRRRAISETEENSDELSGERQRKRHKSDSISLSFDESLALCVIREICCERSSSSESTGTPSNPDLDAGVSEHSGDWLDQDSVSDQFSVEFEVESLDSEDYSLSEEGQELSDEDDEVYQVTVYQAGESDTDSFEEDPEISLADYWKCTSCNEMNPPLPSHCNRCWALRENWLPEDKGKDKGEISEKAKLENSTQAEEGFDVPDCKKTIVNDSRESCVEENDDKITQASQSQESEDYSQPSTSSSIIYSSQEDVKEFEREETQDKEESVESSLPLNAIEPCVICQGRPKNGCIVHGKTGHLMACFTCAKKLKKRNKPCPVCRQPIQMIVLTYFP
How it was run: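 p53 transcriptional activation measured in HCT116 cells with a p53 response element–driven luciferase reporter (P53RE-Luc).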

[11] = Permeability from apical to basolateral side in human Caco2 cells; assay type: ADME, cell-based; settings: Caco-2, read-out: permeability
[12] = system: Canis familiaris; assay: Dose normalized AUC (0 to 24 hrs) in dog at 1 mg/kg, po administered as single dose; assay type: ADME, organism-based, Canis lupus familiaris; settings: in vivo
How it was run: (§3)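 Single oral dose of 1 mg/kg. Vehicle was 20% HPBCD for mouse and 0.4% HPMC for dog and monkey. Plasma AUC over 0–24 h, dose-normalized, reported in μM·h.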

[13] = system: Rhesus monkey; assay: Dose normalized AUC (0 to 24 hrs) in monkey at 1 mg/kg, po administered as single dose; assay type: ADME, organism-based, Macaca mulatta; settings: in vivo; how it was run: as §3
[14] = system: HCT-116; assay: Selectivity ratio of IC50 for p53 null human H1299 cells to IC50 for human HCT116 cells expressing wild type p53; assay type: functional
How it was run: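 Ratio of two IC50s, each from a 72 h CellTiter-Glo viability assay. p53 coding-region status was confirmed by direct sequencing. The ratio is p53-mutant (SK-UT-1) or p53-null (H1299) IC50 divided by wild-type p53 (SJSA-1 or HCT116) IC50.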

[15] = Clearance in mouse at 2 mg/kg, iv; assay type: ADME, organism-based; settings: in vivo
[16] = Clearance in monkey at 1 mg/kg, iv; assay type: ADME, organism-based, Macaca mulatta; settings: rhesus monkey, in vivo
[17] = biological target: Cytochrome P450 2C8 (Homo sapiens, UniProt P10632); assay: Inhibition of CYP2C8 (unknown origin); assay type: ADME
Cytochrome P450 2C8, sequence (P10632 whole entry): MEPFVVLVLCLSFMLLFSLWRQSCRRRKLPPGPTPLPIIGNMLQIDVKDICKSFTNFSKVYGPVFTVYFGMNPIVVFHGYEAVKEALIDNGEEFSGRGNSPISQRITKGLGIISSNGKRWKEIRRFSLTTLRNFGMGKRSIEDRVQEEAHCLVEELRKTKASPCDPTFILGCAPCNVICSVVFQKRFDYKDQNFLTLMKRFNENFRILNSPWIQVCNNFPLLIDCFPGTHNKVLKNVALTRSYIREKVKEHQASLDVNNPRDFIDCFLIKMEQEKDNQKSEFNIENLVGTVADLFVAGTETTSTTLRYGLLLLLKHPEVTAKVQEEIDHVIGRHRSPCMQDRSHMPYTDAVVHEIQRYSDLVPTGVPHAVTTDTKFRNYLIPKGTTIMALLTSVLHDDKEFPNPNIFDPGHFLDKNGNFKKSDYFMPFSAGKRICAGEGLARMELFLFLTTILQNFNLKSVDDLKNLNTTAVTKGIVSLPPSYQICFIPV

[18] = Fraction unbound in monkey plasma; assay type: ADME, cell-free, Macaca mulatta; settings: rhesus monkey
[19] = Fraction unbound in mouse plasma; assay type: ADME, cell-free
[20] = Antitumor activity against human SJSA1 cells xenografted in nude mouse assessed as tumor growth inhibition at 200 mg/kg, po qd administered with cycle of 3 days on, 4 days off for 30 days relative to control; assay type: functional; settings: SJSA-1, po, read-out: TGI
How it was run: (§4)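 Nude mice bearing SJSA-1 osteosarcoma xenografts, n = 5 per group. Oral dosing in 20% HPBCD, given either intermittently (daily, 3 days on/4 days off) or continuously daily. Body weight was monitored against a vehicle control group.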

[21] = Antitumor activity against human SJSA1 cells xenografted in nude mouse assessed as tumor growth inhibition at 200 mg/kg, po qd continuously for 30 days relative to control; assay type: functional; settings: SJSA-1, po, 720 h, read-out: TGI; how it was run: as §4
[22] = system: SJSA-1; assay: Antitumor activity against human SJSA1 cells xenografted in nude mouse assessed as tumor growth inhibition at 100 mg/kg, po qd continuously for 30 days; assay type: functional, organism-based
How it was run: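 Nude mice bearing SJSA-1 osteosarcoma xenografts, 5 per group, dosed orally in 20% HPBCD. Schedules were either continuous daily or intermittent (3 days on, 4 days off), at 100 and 200 mpk. Tumor volume and body weight followed against a vehicle control group.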

[23] = system: Mus musculus; assay: Toxicity in nude mouse xenografted with human SJSA1 cells assessed as body weight loss at 50 to 200 mg/kg, po qd administered with cycle of 3 days on, 4 days off for 30 days; assay type: organism-based, SJSA-1; settings: in vivo
How it was run: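 Nude mice bearing SJSA-1 osteosarcoma xenografts, n = 5 per group. Dosing was oral in 20% HPBCD, either continuous daily at 100 and 200 mpk or intermittent (daily for 3 days on, 4 days off). Body weight was compared against a vehicle-control group.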

[24] = system: A549; assay: Antitumor activity against human A549 cells xenografted in nude mouse assessed as tumor growth inhibition at 200 mg/kg, po qd continuously for 30 days relative to control; assay type: functional; settings: 720 h, read-out: TGI; how it was run: as §2
[25] = system: A2780; assay: Antitumor activity against human A2780 cells xenografted in nude mouse harboring wild type p53 assessed as tumor growth inhibition at 50 mg/kg, po bid continuously for 15 days relative to control; assay type: functional; settings: 360 h, read-out: TGI
How it was run: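 Wild-type p53 mice bearing A2780 ovarian xenografts. The test agent was given at 50 mg/kg orally twice daily, continuously. Docetaxel was given at 40 mg/kg ip weekly, twice in total. Each was given alone and in combination. Read-out was tumor growth inhibition.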

[26] = system: ACHN; assay: Antiproliferative activity against human ACHN cells expressing wild type p53 after 72 hrs by CellTitre-Glo assay; assay type: functional, cell-based; how it was run: as §1
[27] = system: LNCaP; assay: Antiproliferative activity against human LNCAP cells expressing wild type p53 after 72 hrs by CellTitre-Glo assay; assay type: functional, cell-based; how it was run: as §1
[28] = system: DOHH-2; assay: Antiproliferative activity against human DOHH2 cells expressing wild type p53 after 72 hrs by CellTitre-Glo assay; assay type: functional, cell-based; how it was run: as §1
[29] = system: MOLT-3; assay: Antiproliferative activity against human MOLT3 cells expressing wild type p53 after 72 hrs by CellTitre-Glo assay; assay type: functional, cell-based; how it was run: as §1
[30] = system: KU812; assay: Antiproliferative activity against human KU812 cells expressing wild type p53 after 72 hrs by CellTitre-Glo assay; assay type: functional, cell-based; how it was run: as §1
[31] = system: CMLT1; assay: Antiproliferative activity against human CMLT1 cells expressing wild type p53 after 72 hrs by CellTitre-Glo assay; assay type: functional, cell-based; how it was run: as §1
[32] = system: MOLT-4; assay: Antiproliferative activity against human MOLT4 cells expressing wild type p53 after 72 hrs by CellTitre-Glo assay; assay type: functional, cell-based; how it was run: as §1
[33] = system: ML-2; assay: Antiproliferative activity against human ML2 cells expressing wild type p53 after 72 hrs by CellTitre-Glo assay; assay type: functional, cell-based; how it was run: as §1

For `CCC[C@H]1N(C(=O)c2cnccc2C(F)(F)F)CCC[C@@]1(Oc1csc(C(F)(F)F)c1)C(=O)N1CCN(c2ccccc2OCCCC(=O)O)CC1`, the Activity [1] was “Active”, the Activity [2] was “Active” and the Activity [3] was “Active”. For the same compound, the Activity [4] was “Active”, the Activity [5] was “Active” and the Activity [6] was “Active”. The Activity [7] was “Active”, the TGI [8] was 85% and the IC50 [9] was 80 nM. It also gave an EC50 [10] of 100 nM, a Papp A→B [11] of 18 ×10⁻⁶ cm/s and an AUC/dose [12] of 5.8 µM·h. The AUC/dose [13] was 0.2 µM·h, the “Ratio IC50” value [14] was over 500 and the clearance [15] was 133 mL/min/kg. The clearance [16] was 23 mL/min/kg, the IC50 [17] was over 50000 nM and the fraction unbound [18] was 0.05. The fraction unbound [19] was 0.03, the inhibition in vivo at 200 mg/kg [20] was 49% and the inhibition in vivo at 200 mg/kg [21] was 60%. For the same compound, the TGI [22] was “Active”, the Activity [23] was “Non-toxic” and the inhibition in vivo at 200 mg/kg [24] was 75%. The inhibition in vivo at 50 mg/kg [25] was 41%, the Activity [26] was “Active” and the Activity [27] was “Active”. For the same compound, the Activity [28] was “Active”, the Activity [29] was “Active” and the Activity [30] was “Active”. For the same compound, the Activity [31] was “Active”, the Activity [32] was “Active” and the Activity [33] was “Active”.
